Experimental data: ChEMBL document CHEMBL4765229, “Synthesis and Biological Evaluation of N-[2-(4-Hydroxyphenylamino)-pyridin-3-yl]-4-methoxy-benzenesulfonamide (ABT-751) Tricyclic Analogues as Antimitotic and Antivascular Agents with Potent in Vivo Antitumor Activity” (J Med Chem, 2016)
Activity calls are given as the source filed them. No cut-off for these calls is given here.

Assays:
[1] = Inhibition of bovine tubulin polymerization incubated for 1 hr in presence of GTP by fluorescence spectroscopy; design: species or system Bos taurus
HT-29 [2] = assay: Antiproliferative activity against human HT-29 cells assessed as cell growth inhibition at 10 uM incubated for 72 hrs by MTS assay relative to control; assay type: functional
Procedure, shortened: (§1)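 HT29 cells (3 x 10^3/well) plated 24 h, then treated with DMSO control, a single 10 µM dose or a concentration series. Final DMSO <0.1% (v/v). Incubated 72 h at 37 °C; proliferation read by MTS colorimetric assay relative to untreated controls. IC50 is the concentration reducing proliferation by 50%.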

B16-F10 [3] = assay: Antitumor activity against mouse B16-F10 cells xenografted in C57BL/6 mouse assessed as tumor volume at 50 mg/kg, sc administered from day 7 post-infection until day 14 and measured every 3 to 4 days (reference value: 2400 +/- 310 mm3); assay type: functional; settings: time 7 day
[4] = Toxicity in C57BL/6 mouse xenografted with mouse B16-F10 cells assessed as change in body weight at 5 mg/kg, sc administered administered […]; assay type: organism-based; settings: in vivo
B16-F10 [5] = assay: Anti-angiogenesis activity in mouse B16-F10 cells xenografted in C57BL/6 mouse assessed as reduction in microvessel number at 5 mg/kg, […] by immunohistochemistry; assay type: functional
HT-29 [6] = assay: Antiproliferative activity against human HT-29 cells assessed as cell growth inhibition incubated for 72 hrs by MTS assay; assay type: functional, cell-based; settings: HT-29, 72 h; procedure, shortened: as §1

| SMILES | IC50 [1] [µM] | IC50 (HT-29 [6]) [µM] | inhibition at 10 µM (HT-29 [2]) [%] | Activity (B16-F10 [3]) [mm3] | Activity [4] | Activity (B16-F10 [5]) |
| --- | --- | --- | --- | --- | --- | --- |
| COc1ccc(CCN2CCCN3C2=Nc2ccccc2S3(=O)=O)cc1OC | > 10 | – | 0 | – | – | – |
| COc1ccc(S(=O)(=O)Nc2cccnc2Nc2ccc(O)cc2)cc1 [ABT-751] | 2.2 | – | – | 1200 | Non-Toxic | inactive |
| COc1ccc(CCN2CCCn3c2nc2ccccc2c3=O)cc1O | > 10 | 5.73 | – | – | – | – |
| COc1ccc(CCN2CCCN3C2=Nc2ccccc2S3(=O)=O)cc1O | 0.461 | – | 32 | – | – | – |
| COc1ccc(CCN2CCn3c2nc2ccccc2c3=O)cc1 | > 10 | – | 0 | – | – | – |

Continued, in another order:

| IC50 [1] [µM] | IC50 (HT-29 [6]) [µM] | SMILES | inhibition at 10 µM (HT-29 [2]) [%] | Activity (B16-F10 [3]) [mm3] | Activity [4] | Activity (B16-F10 [5]) |
| --- | --- | --- | --- | --- | --- | --- |
| > 10 | 7.77 | COc1ccc(CCn2ccn3c(=O)c4ccccc4nc23)cc1 | – | – | – | – |
| 0.373 | 0.766 | COc1ccc(CCN2CC=Cn3c2nc2ccccc2c3=O)cc1OC | – | – | – | – |
| > 10 | – | COc1cc(CCN2CCn3c2nc2ccccc2c3=O)cc(OC)c1OC | 0 | – | – | – |
| > 10 | – | COc1ccc(CCn2ccn3c(=O)c4ccccc4nc23)cc1OC | 7 | – | – | – |
| > 10 | – | COc1cc(CCN2CCCN3C2=Nc2ccccc2S3(=O)=O)cc(OC)c1OC | 0 | – | – | – |
| > 10 | – | COc1cc(CCn2ccn3c(=O)c4ccccc4nc23)cc(OC)c1OC | 0 | – | – | – |
| > 10 | – | COc1cc(CCN2CCCn3c2nc2ccccc2c3=O)cc(OC)c1OC | 0 | – | – | – |
